In ChEMBL document CHEMBL1128283, “Novel modified carboxy terminal fragments of neuropeptide Y with high affinity for Y2-type receptors and potent functional antagonism at a Y1-type receptor” (J Med Chem, 1995):
pEC50, pIC50: −log10 of the molar value.

Columns and labels:
HEL [1] = assay: (§1) Inhibition of NPY1-induced ([Ca2+]) release in HEL cell was determined at 100 nM; type: functional, Homo sapiens; set-up: scale not given: the % may be the effect or the level left
Procedure, shortened: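 HEL cells loaded with fura-2 and kept in suspension; calcium read as the 340/380 nm ratio. Peptide tested at 100 nM, added 30 s before NPY. Agonist activity expressed as percent of the response to 100 nM NPY. Inhibition measured against the 5 nM NPY response.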

[2] = target: T1, Neuropeptide Y receptor type 2 (Rattus norvegicus, UniProt Q9ERC0); assay: 50% displacement of specifically bound [3H]NPY2 from rat brain membranes.; type: cell membranes, Membrane
T1 sequence (Q9ERC0 whole entry): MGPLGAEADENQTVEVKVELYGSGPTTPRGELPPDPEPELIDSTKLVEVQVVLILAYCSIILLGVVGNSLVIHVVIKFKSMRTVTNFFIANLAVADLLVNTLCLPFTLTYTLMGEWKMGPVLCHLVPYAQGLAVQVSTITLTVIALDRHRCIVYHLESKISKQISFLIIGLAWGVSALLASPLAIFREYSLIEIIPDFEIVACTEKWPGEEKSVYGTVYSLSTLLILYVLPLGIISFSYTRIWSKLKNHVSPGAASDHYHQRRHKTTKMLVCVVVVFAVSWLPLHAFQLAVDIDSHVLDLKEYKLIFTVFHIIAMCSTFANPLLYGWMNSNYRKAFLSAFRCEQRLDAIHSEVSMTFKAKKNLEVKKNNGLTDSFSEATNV

HEL [3] = assay: Inhibition of NPY-induced ([Ca2+]) release in HEL cell was determined; type: functional, cell-based; details: Homo sapiens
HEL [4] = assay: as §1; type: functional; details: Homo sapiens, read-out: ED50 (the source's name)

Substance	Activity (HEL [1]) [%]	pIC50 [2]	also measured
H-HYINLIYRLRY-NH2	100	7.92	–
H-INLIYRLRY-NH2 [listing 1 of 2 here]	33	–	–
H-INLIYRLRY-NH2 [listing 2 of 2 here]	–	7.43	–
H-INPIYRLRY-NH2	–	6.76	pIC50 (HEL [3]): 8.05
H-IYRLRY-NH2	–	5.53	–
H-LIYRLRY-NH2	–	6.40	–
H-NLIYRLRY-NH2	–	6.51	–
H-RHYINLITRQRY-NH2 [listing 1 of 2 here]	0	–	–
H-RHYINLITRQRY-NH2 [listing 2 of 2 here]	–	5.89	–
H-RHYINLIYRLRY-NH2	100	7.92	–
H-TRQRY-NH2	–	< 4.00	–
H-YINLITRLY-NH2	0	5.68	–
H-YINLITRQRY-NH2	0	4.52	–
H-YINLIYRLRY-NH2	–	8.10	pEC50 (HEL [4]): 8.06
H-YINPIYRLRY-NH2 [listing 1 of 2 here]	–	–	pIC50 (HEL [3]): 7.00
H-YINPIYRLRY-NH2 [listing 2 of 2 here]	–	7.36	–
